CHRM1 antagonist = human M1 muscarinic receptor antagonists, primary screen, CHO-K1 cells, Fluo-8 calcium fluorescence, 1536-well. CHO-K1 hM1, ACh EC80 antagonist. AID 588852, 2011. Muscarinic acetylcholine receptor M1 (Homo sapiens), P11229. 1.3% of 360,000 active. inhibition, % at 3 µM;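 active = percent inhibition above its own plate's cutoff, namely the mean of that plate's compound wells plus 3 SD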;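 also: peak over basal fluorescence ratio during 140 s after agonist addition; 0% = ACh EC80 plus DMSO and 100% = DMSO alone without agonist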
TAAR1 agonist = human TAAR1 agonists, primary screen, Fluo-8 calcium fluorescence, CHO RD-HGA16 cells; 0.99% of 360,000 active; AID 624467, 2012; activation, % at 3 µM; vehicle wells 0%, saturating PEA agonist 100%;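 active = activation above the mean activation of all test compounds in the run plus 3 SD, cut at about 38% in these data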
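System: CHO RD-HGA16 cells carrying human TAAR1 plus Gα16; Incubation: 17-24 h seeding, 75 min 37 °C dye, 30 min RT; Measured by: Fluo-8 fluorescence, 5 s baseline then 140 s kinetic read; Control set: DMSO and PEA EC100; Replication: single well for each compound.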
CHRM1 PAM = human M1 muscarinic receptor positive allosteric modulators, primary screen, CHO-K1 cells, Fluo-8 calcium fluorescence, 1536-well | Muscarinic acetylcholine receptor M1 (Homo sapiens), P11229 | CHO-K1 hM1, ACh EC20; 0% = ACh EC20, 100% = maximal ACh | activation, % at 3 µM | 0.088% of 360,000 active; in the data active = activation above about 19%, passing the limit was not always enough
M1 ag = human M1 muscarinic receptor agonists, primary screen, Fluo-8 calcium fluorescence, CHO-K1 cells, HTS; Muscarinic acetylcholine receptor M1 (Homo sapiens), P11229; CHO-K1 hM1, agonist mode; 0% DMSO, 100% acetylcholine EC100; activation, % at 3 µM; 0.33% of 360,000 active;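 active = activation above the run's mean compound activation plus 3 SD, cut at about 16% in these data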;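 also: peak over basal fluorescence ratio within a 140 s kinetic read after compound addition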
TAAR1 antag = human TAAR1 antagonists, primary screen, Fluo-8 calcium fluorescence, CHO RD-HGA16 cells | antagonist | inhibition, % at 3 µM | 1.5% of 360,000 active;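 active = inhibition above a per-plate cutoff, the mean inhibition of test compounds on that plate plus 3 SD, cut at about 49% in these data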;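 also: 0% = DMSO plus EC80 beta-PEA response and 100% = DMSO alone without agonist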
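System: RD-HGA16 CHO cells with stable hTAAR1 and Gα16 | Probe or stimulus: EC80 β-phenethylamine stimulus | Dosing: 3 µM, single point | Times: Dye loading 75 min at 37 °C, then 30 min room temperature | Measured by: Fluo-8 calcium-sensitive fluorescence | Read-out basis: % inhibition of agonist calcium response | Replicates: n of 1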
HTR2A ag = mouse Htr2a agonists via beta-arrestin recruitment, primary screen, cell-based, luminescence. 5-hydroxytryptamine receptor 2A (Mus musculus), P35363. CHO-K1 mHTR2A beta-arrestin complementation; percent of 30 µM serotonin response. activation, % at 7.6 µM. 0.66% of 360,000 active;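 active = activation above a run cutoff, the mean activation of all tested compounds plus 3 SD, cut at about 14% in these data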;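 also: 0% = plate median of compound wells and 100% = 30 µM serotonin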
OPRM1 ag = OPRM1 agonists via beta-arrestin recruitment, confirmation, counter-screen for mouse HTR2A agonist project, cell-based, luminescence, single concentration; shares compounds with HTR2A ag; U2OS OPRM1 beta-arrestin PathHunter; DMSO 0%, DAMGO 9.3 µM 100%; activation, % at 9.3 µM; 5.3% of 2,300 active; AID 624380, 2012;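 active = mean activation above the mean of DMSO-only wells plus 3 SD, cut at about 0.5% in these data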
Target sequence (P35372 whole entry, looked up): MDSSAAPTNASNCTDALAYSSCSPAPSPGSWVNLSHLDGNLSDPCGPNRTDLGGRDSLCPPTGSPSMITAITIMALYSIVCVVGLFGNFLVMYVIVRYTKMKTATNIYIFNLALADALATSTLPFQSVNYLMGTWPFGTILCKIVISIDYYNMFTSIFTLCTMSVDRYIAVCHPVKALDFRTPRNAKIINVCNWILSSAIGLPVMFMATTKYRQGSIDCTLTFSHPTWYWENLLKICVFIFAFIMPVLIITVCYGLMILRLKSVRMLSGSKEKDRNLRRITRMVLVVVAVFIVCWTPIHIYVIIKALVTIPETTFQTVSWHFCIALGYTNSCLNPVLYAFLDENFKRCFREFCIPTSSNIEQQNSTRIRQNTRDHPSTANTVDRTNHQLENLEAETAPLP
m5-HT2A ag conf = mouse HTR2A agonists, beta-arrestin recruitment, confirmation, cell-based, luminescence, CHO-K1 PathHunter, triplicate. DMSO 0%, 30 µM serotonin 100%. shares compounds with HTR2A ag. activation, % at 7.6 µM. 19% of 2,300 active;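 active = mean activation across triplicates above the hit threshold derived in the original primary screen, cut at about 15% in these data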
* hit, by the source's call; . = no result given. A selection: hits, their analogues and other compounds. The true share with any hit is near 3.9%.

SMILES | CHRM1 antagonist | TAAR1 agonist | CHRM1 PAM | M1 ag | TAAR1 antag | HTR2A ag | OPRM1 ag | m5-HT2A ag conf
O=C1CCCN1CCCNS(=O)(=O)c1cccs1 | -7 | 17 | 8 | -5 | -9 | -8 | . | .
COc1ccc(C)cc1NC(=O)c1cccc(-c2ccc(OC(C)=O)cc2)c1 | 1 | -1 | 6 | 0 | 0 | 2 | . | .
CCC1(CC)C(=O)NC(=S)N=C1N | 17 | 4 | -8 | -1 | -17 | 21* | 0 | 1
Cc1ccc(C(=O)NCC(=O)NNC(=O)CN(C)S(=O)(=O)c2ccc(Cl)cc2)s1 | 2 | 0 | 1 | -2 | -12 | -5 | . | .
COc1ccccc1CCn1cnc(-c2cccc(Br)c2)c1CC(C)C | . | 22 | . | . | 30 | . | . | .
COC(=O)CCC(=O)NNC(=O)c1ccc([N+](=O)[O-])cc1 | -21 | 1 | 13 | -2 | 4 | 14* | 0 | 6
O=C(CCS(=O)(=O)c1ccccc1)Nc1nc2c(s1)COc1ccccc1-2 | -14 | 14 | 7 | 2 | 47 | 22* | 0 | -5
Cc1cccc(C)c1NC(=O)c1sc(N)nc1-c1ccccc1 | -3 | -1 | 6 | -3 | 17 | 19* | 0 | -2
COc1cccc(Nc2nc(CN)cs2)n1 | -9 | 28 | 5 | -3 | -12 | -5 | . | .
O=C(NC1CCCCC1)c1cc(-c2ccc(Cl)cc2)on1 | 8 | 0 | 1 | -1 | -6 | 6 | . | .
Cc1ccc(CN2CCN(Cc3ccc4cc(F)ccc4n3)CC2CCO)o1 (stereo unspecified) | -13 | 2 | 8 | -4 | -25 | -3 | . | .
CC(=O)c1ccc(OCC(O)CN2CCN(CCO)CC2)cc1 (stereo unspecified) | -7 | 1 | -5 | -2 | -9 | 17* | -1 | -3
Cc1c(C)c2ccc(OCC(=O)Nc3ccccn3)cc2oc1=O | 1 | 0 | 9 | -1 | -13 | 18* | -1 | -3
Cc1ccc(C(=O)Nc2cc(=O)n(C)c(=O)n2C)cc1C | -2 | 0 | 2 | -2 | -2 | 16* | 0 | -2
COc1ccccc1CN1CC(C(=O)NCc2cc(C)on2)CCC1=O (stereo unspecified) | -4 | 1 | 6 | 0 | 6 | 16* | 0 | 2
COc1ccc(C(C)(O)c2nc(-c3cnc4ccccc4c3)cs2)cc1 (stereo unspecified) | -9 | 6 | -1 | -5 | 0 | -8 | . | .
Nc1cc(=O)[nH]c(SCc2csc(-c3ccccc3)n2)n1 | -2 | 4 | -4 | -3 | -6 | 19* | -1 | -3
Cc1sc2ncn(CC(=O)Nc3cccc(S(N)(=O)=O)c3)c(=O)c2c1-c1ccccc1 | -11 | 1 | 7 | -4 | -13 | -6 | . | .
C=CCn1c(=N)n(CC(O)c2ccco2)c2ccccc21 (stereo unspecified) | 6 | 4 | 2 | -5 | -3 | 15* | 0 | -2
CCOC(=O)N1CCC(N2C(=O)c3ccc(C(=O)NCc4ccco4)cc3C2=O)CC1 | -4 | 1 | 0 | -4 | -7 | 23* | 0 | -4
Cc1cc(F)ccc1S(=O)(=O)N1CCCOC1CNC(=O)C(=O)NCCc1ccccc1 (stereo unspecified) | -11 | 13 | 6 | 1 | -2 | 2 | . | .
O=C(OCC(=O)N1CCc2ccccc21)c1cc(S(=O)(=O)N2CCOCC2)ccc1F | -14 | 0 | 9 | -7 | 0 | 1 | . | .
COC(=O)c1ccccc1NC(=O)CN1C(=O)CSC1=O | -8 | 7 | 8 | -1 | 1 | -2 | . | .
CCOC(=O)C(C(=O)OCC)C1N=C(N)N=C2Oc3ccccc3N21 (stereo unspecified) | -6 | 7 | 13 | 3 | -15 | 15* | 0 | 0
Cc1ccccc1NCC(=O)N/N=C/c1c(C)c(C(=O)c2ccc(Cl)cc2)n2ccccc12 | -1 | 3 | 13 | -5 | 2 | 15* | 0 | 24*
SMILES | CHRM1 antagonist | TAAR1 agonist | CHRM1 PAM | M1 ag | TAAR1 antag | HTR2A ag | OPRM1 ag | m5-HT2A ag conf
O=C(CSc1cccc2cccnc12)N/N=C/c1cccc(O)c1 | -2 | 12 | -8 | 1 | 28 | 4 | . | .
CN1CCN(C(=O)c2ccccc2N(Cc2ccccc2)S(C)(=O)=O)CC1 | 9 | 7 | -11 | -1 | -7 | 3 | . | .
O=C(N[C@H](C(=O)N1CCC[C@H]1C(=O)NCCc1ccccc1Cl)c1ccccc1)C1CCCC1 | . | 24 | . | . | 12 | . | . | .
C=CCN(c1ccccc1)S(=O)(=O)c1cccc(C(=O)N(CC)CC(=O)Nc2c(F)cccc2F)c1 | -8 | 0 | 10 | -1 | -17 | 10 | . | .
CCOC(=O)c1ccc(Oc2nc(OC)nc(N(C)C)n2)cc1 | 1 | 7 | 1 | -3 | 10 | 18* | -1 | 0
CC(C)c1ccc(CC(=O)N2CCC2(C)C(=O)NCCC#N)cc1 (stereo unspecified) | -16 | 4 | 5 | -4 | -16 | -2 | . | .
COc1ccc2[nH]cc(CCNC(=O)C3CC(=O)N(c4ccc(Cl)cc4)C3)c2c1 (stereo unspecified) | -11 | -1 | 11 | -4 | -11 | 16* | -1 | 3
COc1ccccc1C(=O)Nc1nc(C)cc(C)n1 | -1 | 2 | 5 | 0 | -10 | -2 | . | .
COc1ccccc1C(=O)NNC(=S)NC(=O)c1cc(OC)c(OC)c(OC)c1 | -4 | 30 | 9 | 8 | 18 | 5 | . | .
O=C1[C@@H](Oc2ccccc2)[C@@H](c2ccccc2)N1c1ccccc1 | -6 | 4 | 0 | -5 | 6 | 11 | . | .
